Experimental data from different studies.
Compare with care: the assays were run in different laboratories.
Target: Megakaryocyte-associated tyrosine-protein kinase (MATK, Homo sapiens, UniProt P42679)
Residues used in one study (P42679 1-507): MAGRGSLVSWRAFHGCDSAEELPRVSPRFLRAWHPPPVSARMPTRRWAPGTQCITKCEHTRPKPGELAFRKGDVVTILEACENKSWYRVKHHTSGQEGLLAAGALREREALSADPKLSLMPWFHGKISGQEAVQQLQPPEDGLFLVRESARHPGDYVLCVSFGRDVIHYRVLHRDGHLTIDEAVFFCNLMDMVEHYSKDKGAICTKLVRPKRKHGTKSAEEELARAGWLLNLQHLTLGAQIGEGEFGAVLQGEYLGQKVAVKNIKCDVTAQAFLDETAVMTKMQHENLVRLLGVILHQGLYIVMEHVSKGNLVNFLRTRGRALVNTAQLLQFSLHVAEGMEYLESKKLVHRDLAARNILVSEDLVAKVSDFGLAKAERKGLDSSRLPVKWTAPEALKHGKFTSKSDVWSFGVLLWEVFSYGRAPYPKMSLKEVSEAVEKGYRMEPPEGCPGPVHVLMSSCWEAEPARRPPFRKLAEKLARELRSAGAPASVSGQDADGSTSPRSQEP

| Compound | assay | conditions | quantity | value |
| --- | --- | --- | --- | --- |
| Cn1cncc1[C@](O)(COc1ccc(C#N)cc1-c1ccc(OC(F)(F)F)cc1)c1ccc(C#N)cc1 | cell-free assay, competition with immobilised ligand | 1 µM | remaining binding | 98% |
| Cn1cc(-c2cc(F)cc(N3CCn4c(cc5c4CCCC5)C3=O)c2CO)cc(Nc2ccc(N3CCN(C4COC4)CC3)cn2)c1=O | enzyme activity, inhibitor | 0.1 µM | inhibition | 9% |
| COc1ncccc1-c1cnn2ccc(N3CCN(C(=O)OC(C)C)CC3)nc12 | binding, competition with immobilised ligand | 1 µM | remaining binding | 46% |
| CC(C)(C)c1cc(C=C(C#N)C#N)cc(Br)c1O | enzyme activity, inhibitor | 0.5 µM | remaining activity | 102% |
| Nc1ncc(-c2nc(N3CCOCC3)nc(N3CCOCC3)n2)c(C(F)F)n1 | binding, competition with immobilised ligand | 10 µM | remaining binding | 100% |
| O=c1[nH]c2ccccc2n1C1CCN(Cc2ccc(-c3[nH]c4cc5ncnc5cc4nc3-c3ccccc3)cc2)CC1 | cell-free assay | 0.5 µM | remaining signal | 102% |
| Cn1cc(-c2cccc(N3CCc4c(sc5c4CC(C)(C)C5)C3=O)c2CO)cc(Nc2ccncn2)c1=O | enzyme activity, inhibitor | 1 µM | inhibition | 4% |
| Cc1nn(C)cc1-c1nc2c(N3CCN(Cc4ccc(Cl)cc4)CC3)c(Cl)cnc2[nH]1 | binding, competition with immobilised ligand | 1 µM | remaining binding | 82% |
| COc1cc(Nc2ncc(F)c(Nc3ccc4c(n3)NC(=O)C(C)(C)O4)n2)cc(OC)c1OC | binding, competition with immobilised ligand | 10 µM | inhibition | 70% |
